Assay results as given in ChEMBL document CHEMBL1158122, “Anti-inflammatory, anti-tumor-promoting, and cytotoxic activities of constituents of marigold (Calendula officinalis) flowers” (J Nat Prod, 2006).

Columns and labels:
[1] = system: HCC 2998; assay: Cytotoxicity against human HCC2998 cells after 48 hrs by SRB assay; type: functional; details: HCC 2998, 48 h
[2] = system: MCF7; assay: Cytotoxicity against human MCF7 cells after 48 hrs by SRB assay; type: functional; details: MCF7, 48 h
[3] = system: EKVX; assay: Cytotoxicity against human EKVX cells after 48 hrs by SRB assay; type: functional
[4] = system: SK-MEL-5; assay: Cytotoxicity against human SK-MEL-5 cells after 48 hrs by SRB assay; type: functional; details: SK-MEL-5, 48 h
[5] = system: OVCAR-8; assay: Cytotoxicity against human OVCAR8 cells after 48 hrs by SRB assay; type: functional; details: OVCAR-8, 48 h
[6] = system: PC-3; assay: Cytotoxicity against human PC-3 cells after 48 hrs by SRB assay; type: functional; details: PC-3, 48 h
[7] = system: SK-MEL-2; assay: Cytotoxicity against human SK-MEL-2 cells after 48 hrs by SRB assay; type: functional; details: SK-MEL-2, 48 h
[8] = Inhibition of TPA-induced EBV-early antigen activation in human Raji cells relative to TPA; type: cell-based, human gammaherpesvirus 4
[9] = system: Raji; assay: Inhibition of TPA-induced EBV-early antigen activation in human Raji cells at 100 molar ratio relative to TPA; type: cell-based; design: scale not given: the % may be the effect or the level left; details: human gammaherpesvirus 4
[10] = system: Raji; assay: Inhibition of TPA-induced EBV-early antigen activation in human Raji cells at 10 molar ratio relative to TPA; type: cell-based; design: scale not given: the % may be the effect or the level left; details: human gammaherpesvirus 4
[11] = system: OVCAR-3; assay: Cytotoxicity against human OVCAR-3 cells after 48 hrs by SRB assay; type: functional; details: OVCAR-3, 48 h
[12] = system: HOP-92; assay: Cytotoxicity against human HOP-92 cells after 48 hrs by SRB assay; type: functional; details: HOP-92, 48 h
[13] = system: CAKI-1; assay: Cytotoxicity against human Caki-1 cells after 48 hrs by SRB assay; type: functional; details: CAKI-1, 48 h
[14] = system: Raji; assay: Inhibition of TPA-induced EBV-early antigen activation in human Raji cells at 500 molar ratio relative to TPA; type: cell-based; design: scale not given: the % may be the effect or the level left; details: human gammaherpesvirus 4
[15] = system: SNB-19; assay: Cytotoxicity against human SNB-19 cells after 48 hrs by SRB assay; type: functional; details: SNB-19, 48 h
[16] = system: SF-295; assay: Cytotoxicity against human SF-295 cells after 48 hrs by SRB assay; type: functional; details: SF-295, 48 h
[17] = system: TK-10; assay: Cytotoxicity against human TK-10 cells after 48 hrs by SRB assay; type: functional; details: TK-10, 48 h
Summary of the method: (§1)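 Tested in the NCI panel of 60 human tumour cell lines covering lung, colon, melanoma, renal, ovarian, breast and leukaemia. At least five concentrations were run in 10-fold dilutions starting from 10^-4 M. Exposure was continuous for 48 h. Growth or viability was estimated by sulforhodamine B protein staining, and GI50 values were reported.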

[18] = system: UACC-62; assay: Cytotoxicity against human UACC-62 cells after 48 hrs by SRB assay; type: functional; details: UACC-62, 48 h; summary of the method: as §1
[19] = system: COLO 205; assay: Cytotoxicity against human COLO205 cells after 48 hrs by SRB assay; type: functional; details: COLO 205, 48 h
[20] = system: NCI-H522; assay: Cytotoxicity against human NCI-H522 cells after 48 hrs by SRB assay; type: functional; details: NCI-H522, 48 h
[21] = system: 786-0; assay: Cytotoxicity against human 786-0 cells after 48 hrs by SRB assay; type: functional; details: 786-0, 48 h
[22] = system: SW-620; assay: Cytotoxicity against human SW620 cells after 48 hrs by SRB assay; type: functional; details: SW-620, 48 h
[23] = system: HL-60; assay: Cytotoxicity against human HL-60 cells after 48 hrs by SRB assay; type: functional; details: HL-60, 48 h
[24] = system: HT-29; assay: Cytotoxicity against human HT-29 cells after 48 hrs by SRB assay; type: functional; details: HT-29, 48 h
[25] = system: KM12; assay: Cytotoxicity against human KM12 cells after 48 hrs by SRB assay; type: functional; details: KM12, 48 h
[26] = system: MDA-MB-231; assay: Cytotoxicity against human MDA-MB-231 cells after 48 hrs by SRB assay; type: functional; details: MDA-MB-231, 48 h
[27] = system: LOX IMVI; assay: Cytotoxicity against human LOX IMVI cells after 48 hrs by SRB assay; type: functional
[28] = system: ACHN; assay: Cytotoxicity against human ACHN cells after 48 hrs by SRB assay; type: functional
[29] = system: NCI-H460; assay: Cytotoxicity against human NCI-H460 cells after 48 hrs by SRB assay; type: functional; details: NCI-H460, 48 h

IC50 [8]: 473 molar ratio
SMILES: CCCCOC(=O)[C@H]1O[C@@H](O[C@H]2CC[C@]3(C)[C@H]4CC=C5[C@@H]6CC(C)(C)CC[C@]6(C(=O)O)CC[C@@]5(C)[C@]4(C)CC[C@H]3C2(C)C)[C@H](O[C@@H]2O[C@H](CO)[C@@H](O)[C@H](O)[C@H]2O)[C@@H](O[C@@H]2O[C@H](CO)[C@H](O)[C@H](O)[C@H]2O)[C@@H]1O
GI50 [1]: 21.8 µM
GI50 [2]: 38.4 µM
GI50 [3]: 24.4 µM
GI50 [4]: 33.1 µM
GI50 [5]: 66.8 µM
GI50 [6]: 34.7 µM
GI50 [7]: 40.9 µM
Activity [9]: 71%
Activity [10]: 100%
GI50 [11]: > 100 µM
GI50 [12]: 33.2 µM
GI50 [13]: 33.4 µM
Activity [14]: 49.3%
GI50 [15]: 22.5 µM
GI50 [16]: 26 µM
GI50 [17]: 33.3 µM
GI50 [18]: 20.9 µM
GI50 [19]: 20.1 µM
GI50 [20]: 43.9 µM
GI50 [21]: 26.2 µM
GI50 [22]: 36.6 µM
GI50 [23]: 22.3 µM
GI50 [24]: 34.2 µM
GI50 [25]: 30.8 µM
GI50 [26]: 14.5 µM
GI50 [27]: 18 µM
GI50 [28]: 20.6 µM
GI50 [29]: 33.3 µM
